Inhibition and IC50 data for 16 compounds are collected here from ChEMBL document CHEMBL1156123, “A facile synthesis and biological activity of novel tetrahydrobenzo[4',5']thieno[3',2':5,6]pyrido[4,3-d]pyrimidin-4(3H)-ones” (Bioorg Med Chem Lett, 2009).

As a reminder, the inhibition is the percentage by which the read-out fell short of the control. A high value points to a strong effect. As usually defined, the IC50 is the concentration needed to halve the response being measured. The low end stands for inhibition by little substance, the high end for a need for much substance.

The subject of one test is Botrytis cinerea. Nature of the test: Antifungal activity against Botrytis cinerea at 50 mg/L relative to control. The test is classed as functional.
For the next test, the system named is Rhizoctonia solani. Description: Antifungal activity against Rhizoctonia solani at 50 mg/L relative to control. It is filed as functional.
The next test relates to KB. Nature of the test: Cytotoxicity against human KB cells after 72 hrs MTT assay. The test is classed as functional, cell-based. Summed up: (§1)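 MTT read-out after 72 h exposure to compound. KB are drug-sensitive human oral carcinoma cells. KBv200 are the vincristine-induced multidrug-resistant derivative overexpressing ABCB1. Values are means of three independent experiments, each run in quadruplicate, with coefficients of variation below 10%.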
On the technique in general: Formazan colour is commonly taken as a measure of viable cells.

Test [1] is described as follows: Cytotoxicity against multi-drug resistant human KBv200 cells after 72 hrs by MTT assay. The test is classed as functional, cell-based. To be noted: KBv200, 72 h. The essentials: as §1
Test [2] deals with Botryosphaeria berengeriana. Nature of the test: Antifungal activity against Botryosphaeria berengeriana at 50 mg/L relative to control. The test is classed as functional.
For another test, the system named is Fusarium graminearum. Nature of the test: Antifungal activity against Gibberella zeae at 50 mg/L relative to control. The test is classed as functional.
In another test the test system is Bipolaris maydis. Description: Antifungal activity against Bipolaris maydis at 50 mg/L relative to control. It is filed as functional.

With `Cc1nc2sc3c(c2c2nc(Oc4ccc(Br)cc4)n(-c4ccccc4)c(=O)c12)CCCC3`, the inhibition at 50 µg/mL in the test on Botrytis cinerea worked out at 83%; with Rhizoctonia solani, 68%; in test [2], 83%; in the test with Fusarium graminearum, 65%; in the test on Bipolaris maydis it was 81%. Besides, the concentration for half-maximal inhibition (IC50) in the test with KB is 68.9 µM; in test [1], greater than 100 µM.
Turning to `CCCCNc1nc2c(c(C)nc3sc4c(c32)CCCC4)c(=O)n1-c1ccccc1`, the inhibition at 50 µg/mL stood at 100% with Botrytis cinerea; 89% with Rhizoctonia solani; 76% in test [2]; 83% in the test on Fusarium graminearum; 79% with Bipolaris maydis. Also, the IC50 was 32 µM with KB and 32.8 µM in test [1].
For `Cc1ccc(Cl)c(Oc2nc3c(c(C)nc4sc5c(c43)CCCC5)c(=O)n2-c2ccccc2)c1`, the inhibition at 50 µg/mL came out at 88% in the test with Botrytis cinerea; 63% in the test with Rhizoctonia solani; 50% in test [2]; 23% with Fusarium graminearum; 48% in the test on Bipolaris maydis. Also, the half-inhibitory concentration (IC50) (with KB; in test [1]) was greater than 100 µM throughout.
On to `Cc1nc2sc3c(c2c2nc(Oc4ccccc4)n(-c4ccccc4)c(=O)c12)CCCC3`, for which the inhibition at 50 µg/mL in the test with Botrytis cinerea was 85%; with Rhizoctonia solani, 65%; in test [2] it was 56%; with Fusarium graminearum it was 15%; in the test with Bipolaris maydis, 76%. Further, the values for the IC50 (in the test with KB; in test [1]) were 54.2 µM and 61.9 µM, respectively.
`CC(C)(C)C(=O)C(Oc1ccc(Cl)cc1)n1cncn1` (configuration not stated) [TRIADIMEFON]: the results for the inhibition at 50 µg/mL in the test with Botrytis cinerea, with Rhizoctonia solani and in the test on Fusarium graminearum were 78%, 91% and 59%, respectively.
With `CCCNc1nc2c(c(C)nc3sc4c(c32)CCCC4)c(=O)n1-c1ccccc1`, the inhibition at 50 µg/mL with Botrytis cinerea worked out at 57%; in the test with Rhizoctonia solani, 24%; in test [2], 29%; in the test with Fusarium graminearum, 20%; in the test on Bipolaris maydis it was 47%. Also, the IC50 in the test with KB was determined as 17.4 µM; in test [1], 25.4 µM.
Take `Cc1nc2sc3c(c2c2nc(Oc4ccc(F)cc4F)n(-c4ccccc4)c(=O)c12)CCCC3`: the inhibition at 50 µg/mL with Botrytis cinerea turned out to be 78%; in the test on Rhizoctonia solani, 63%; in test [2] it was 50%; in the test on Fusarium graminearum, 38%; with Bipolaris maydis it was 71%. Besides, the IC50 (in the test with KB; in test [1]) was greater than 100 µM each time.
As for `O=c1[nH]cc(F)c(=O)[nH]1` [FLUOROURACIL], 12.5 µM corresponded to half-maximal inhibition with KB (IC50).
`Cc1nc2sc3c(c2c2nc(Oc4cccc(F)c4)n(-c4ccccc4)c(=O)c12)CCCC3`: the inhibition at 50 µg/mL worked out at 98% with Botrytis cinerea; 84% with Rhizoctonia solani; 78% in test [2]; 58% in the test on Fusarium graminearum; 90% in the test with Bipolaris maydis. Further, the IC50 (in the test with KB; in test [1]) was greater than 100 µM throughout.
Consider `Cc1cccc(Oc2nc3c(c(C)nc4sc5c(c43)CCCC5)c(=O)n2-c2ccccc2)c1`, for which the inhibition at 50 µg/mL was determined as 99% in the test on Botrytis cinerea; 91% in the test on Rhizoctonia solani; 78% in test [2]; 65% in the test with Fusarium graminearum; 81% in the test with Bipolaris maydis. For the same compound, the IC50 (in the test with KB; in test [1]) was greater than 100 µM each time.
Consider `Cc1nc2sc3c(c2c2nc(Oc4ccc([N+](=O)[O-])cc4)n(-c4ccccc4)c(=O)c12)CCCC3`, for which the inhibition at 50 µg/mL with Botrytis cinerea came out at 85%; in the test with Rhizoctonia solani it was 68%; in test [2] it was 61%; with Fusarium graminearum, 46%; with Bipolaris maydis, 67%. Further, the concentration for half-maximal inhibition (IC50) (in the test with KB; in test [1]) was greater than 100 µM in each case.
Regarding `Cc1cc(Oc2nc3c(c(C)nc4sc5c(c43)CCCC5)c(=O)n2-c2ccccc2)ccc1Cl`, the inhibition at 50 µg/mL in the test on Botrytis cinerea is 73%; in the test with Rhizoctonia solani, 22%; in test [2], 39%; in the test with Fusarium graminearum, 31%; in the test with Bipolaris maydis, 52%. Further, the IC50 came to 84.3 µM in the test with KB and 72.2 µM in test [1].
Consider `Cc1ccc(Oc2nc3c(c(C)nc4sc5c(c43)CCCC5)c(=O)n2-c2ccccc2)cc1`, for which the inhibition at 50 µg/mL was determined as 80% with Botrytis cinerea; 61% in the test on Rhizoctonia solani; 56% in test [2]; 31% with Fusarium graminearum; 76% with Bipolaris maydis. Besides, the figures for the IC50 (with KB; in test [1]) were 48.3 µM and 67.3 µM, respectively.
As for `Cc1nc2sc3c(c2c2nc(Oc4ccc(F)cc4Cl)n(-c4ccccc4)c(=O)c12)CCCC3`, the inhibition at 50 µg/mL with Botrytis cinerea amounted to 88%; with Rhizoctonia solani, 79%; in test [2], 67%; in the test with Fusarium graminearum, 54%; in the test with Bipolaris maydis, 67%. In addition, the IC50 (in the test on KB; in test [1]) was greater than 100 µM each time.
For `COc1cccc(Oc2nc3c(c(C)nc4sc5c(c43)CCCC5)c(=O)n2-c2ccccc2)c1`, the inhibition at 50 µg/mL in the test on Botrytis cinerea worked out at 66%; in the test with Rhizoctonia solani it was 76%; in test [2], 67%; with Fusarium graminearum, 42%; in the test with Bipolaris maydis, 76%. Moreover, the IC50 (with KB; in test [1]) was greater than 100 µM throughout.
For the compound `Cc1nc2sc3c(c2c2nc(Oc4cc(F)cc(F)c4)n(-c4ccccc4)c(=O)c12)CCCC3`, the inhibition at 50 µg/mL in the test with Botrytis cinerea is 83%; in the test with Rhizoctonia solani, 74%; in test [2] it was 61%; with Fusarium graminearum, 31%; in the test with Bipolaris maydis it was 48%. Also, the IC50 in the test with KB was determined as 52.5 µM; in test [1], 39.9 µM.
